Source: PubChem
Hsp70 activator: Hsp70 transcriptional activators, primary screen, cell-based, HeLa, Hsp70 promoter luciferase, luminescence, 10 µM. HeLa Hsp70 promoter luciferase reporter; scaled: vehicle 0, proteasome-inhibitor control 100%. activation, % at 10 µM. 200,000 tested, 0.04% active;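 active = activation above the mean across all tested compounds plus 3 SD, cutoff set per campaign, cut at about 5.5% in these data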;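 also: 100% = MG132 at 30 µM as the positive control and 0% = DMSO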
TAG inh: inhibitors of triacylglycerol accumulation, primary screen, cell-based, uHTS, fluorescence, H9c2; AID 651582, 2012; inhibition, % at 12.5 µM; H9c2 cells, Nile Red lipid (TAG) fluorescence; cells loaded with 200 µM oleic acid; 230,000 tested, 0.66% active;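 active = pattern-corrected inhibition of lipid staining of at least 50% with the nuclear-stain viability signal not falling by more than 50%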;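 also: 0% = DMSO wells and 100% = triacsin C control wells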
HIF activator: HIF pathway transcriptional activators, primary screen, cell-based, U2OS HRE-luciferase, luminescence | activation, % at 7.5 µM (by protocol) | U2OS HRE-luciferase reporter; normalized: DMSO 0%, desferrioxamine 100% | 300,000 tested, 0.32% active;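 active = mean activation of at least 10% of the iron chelator positive control signal, with at least half of replicates also reaching 10%; inconclusive = mean and replicate majority disagree about reaching 10%; inactive = mean and most replicates under 10%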
GAA850 FXN act: FXN promoter activators, primary screen, cell-based, luciferase luminescence, HEK293 lucGAA850; activation, % at 6 µM; HEK293 lucGAA850 FXN promoter luciferase reporter, 24 h; percent of 10 µM SAHA response; 360,000 tested, 0.56% active;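 active = activation above the average of all compounds screened plus 3 SD, cutoff fixed separately per campaign, cut at about 7.5% in these data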;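 also: 0% = DMSO wells and 100% = 10 µM SAHA wells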
Rad51 HR inh: human RAD51 strand exchange inhibitors, primary screen, biochemical, fluorescence; DNA repair protein RAD51 homolog 1 (Homo sapiens), Q06609; hRad51 DNA strand exchange, fluorescence dequenching; inhibition, % at 10 µM; 200,000 tested, 0.085% active;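 active = inhibition above 40% at the single screening dose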;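 also: 0% = DMSO control wells and 100% = blanks with heterologous ssDNA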
Target sequence (Q06609 whole entry, looked up): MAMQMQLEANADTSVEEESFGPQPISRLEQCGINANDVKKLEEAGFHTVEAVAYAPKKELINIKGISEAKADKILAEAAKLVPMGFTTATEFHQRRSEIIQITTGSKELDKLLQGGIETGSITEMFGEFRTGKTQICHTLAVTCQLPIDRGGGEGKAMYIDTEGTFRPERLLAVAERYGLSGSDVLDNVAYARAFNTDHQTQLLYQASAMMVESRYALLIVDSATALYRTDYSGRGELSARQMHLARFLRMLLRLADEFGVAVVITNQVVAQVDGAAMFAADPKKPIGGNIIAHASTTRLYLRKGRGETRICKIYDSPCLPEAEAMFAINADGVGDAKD
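Assay system: Human Rad51 nucleoprotein filaments preassembled on unlabelled ssDNA | Reagent: Donor/quencher-labelled 47-bp dsDNA substrate | Doses: One concentration, 10 µM final | Times: 37 °C 15-min filament assembly, 30-min compound preincubation, 15-min exchange | Technique: Fluorescein emission 520 nm, excitation 485 nm | Benchmarks: Plate control and blank wells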
ABHD5 PLIN5 PPI: ABHD5-PLIN5 interaction inhibitors, primary screen, cell lysate, split luciferase complementation, luminescence; Perilipin-5 (Homo sapiens) + 1-acylglycerol-3-phosphate O-acyltransferase ABHD5 (Homo …; Split G. princeps luciferase complementation, 4 h; inhibition, % at 4 µM; AID 602281, 2012; 360,000 tested, 0.78% active;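 active = inhibition above the mean inhibition across every tested compound plus 3 SD, cut at about 22% in these data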;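 also: 0% = DMSO only wells and the 100% control is not disclosed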
GAA30 counter: GAA30 FXN promoter activators, confirmation, counter-screen for GAA850 frataxin promoter activator project, cell-based, luminescence, HEK293, lucGAA30, triplicate; 1,900 tested, 66% active; shares compounds with GAA850 FXN act; activation, % at 6 µM; HEK293 lucGAA30 FXN promoter luciferase, 24 h; DMSO = 0%, 5 µM ipriflavone = 100%;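 active = mean activation above the mean of solvent-only control wells plus 3 SD, cut at about 22% in these data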;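 also: counterscreen of GAA850 promoter hits where activity marks nonselective or luminescence artifacts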
FXN GAA850 conf: FXN GAA850 promoter activators in reporter cells, confirmation, cell-based, luminescence, HEK293 lucGAA850, triplicate; shares compounds with GAA850 FXN act; activation, % at 6 µM; 1,900 tested, 86% active; HEK293 lucGAA850 FXN promoter luciferase reporter, 24 h; 100% = activation by SAHA;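 active = mean activation above a set limit taken from the primary screen, cut at about 8% in these data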;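 also: 0% = DMSO wells and 100% = 10 µM SAHA wells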
ABHD5 PLIN5 conf: ABHD5-PLIN5 interaction inhibitors, confirmation, biochemical, luminescence; shares compounds with ABHD5 PLIN5 PPI; inhibition, % at 4 µM; 2,200 tested, 67% active; AID 651612, 2012; in the data active = inhibition above about 23%;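 also: 0% = DMSO vehicle wells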
HNF4 counter: HNF4 dimerization inhibitors, counter-screen for ABHD5-PLIN5 interaction inhibitor project, biochemical, split-luciferase complementation, luminescence. shares compounds with ABHD5 PLIN5 PPI. 2,200 tested, 77% active. inhibition, % at 4 µM;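 active = mean inhibition across replicate wells exceeding the computed hit threshold, cut at about 13% in these data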;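 also: light from luciferase halves that rejoin when HNF4 fusion proteins dimerize; 0% = DMSO only wells and the 100% control is not given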
H9c2 TAG conf: triacylglycerol accumulation inhibitors, retest, confirmation, cell-based, single concentration, Nile Red fluorescence, H9c2; shares compounds with TAG inh; H9c2 lipid accumulation; cells loaded with 200 µM oleic acid; inhibition, % at 12.5 µM; 990 tested, 71% active;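 active = mean inhibition across replicates of 40% or more; inactive = mean inhibition below 40%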;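 also: plate controls were DMSO only wells for no effect and Triacsin C treated wells for full effect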
Numbers without * were called inactive; ? = inconclusive; . = not tested or not shown; ! = a repeat was not active. Hits are enriched below; roughly 1.9% of the tested compounds scored in any of these assays.

SMILES | Hsp70 activator | TAG inh | HIF activator | GAA850 FXN act | Rad51 HR inh | ABHD5 PLIN5 PPI | GAA30 counter | FXN GAA850 conf | ABHD5 PLIN5 conf | HNF4 counter | others
COc1cc2c3c(cccc3c1)C(=O)N(CCN1CCCC1)C2=O | . | 117* | . | 27* | . | 0 | -29 | 131* | . | . | H9c2 TAG conf=109*
CC(C)C(C)(C#N)NC(=O)CSc1nc2scc(-c3ccco3)c2c(=O)n1-c1ccccc1 (stereo unspecified) | 0 | 70* | -2 | 1 | -5 | 25* | . | . | 30* | 93* | H9c2 TAG conf=44*
CCCCCCC(=O)Nc1nc(C)c(-c2csc(Nc3cc(OC)ccc3OC)n2)s1 | 0 | 43 | 1 | -3 | -3 | -24 | . | . | . | .
COc1cc(C)c2sc3ccccc3c(=O)c2c1NCCN(C)C | . | 70* | . | 5 | . | 32* | . | . | 27* | 8 | H9c2 TAG conf=64*
COc1ccc(C(=O)c2ccc(Br)cc2)cc1 | 0 | . | 1 | 6 | 6 | -7 | . | . | . | .
CCCC(=O)NC(c1ccc(OC)c(OC)c1)c1cc(Cl)c2cccnc2c1O (stereo unspecified) | 0 | 14 | 0 | -3 | -10 | -6 | . | . | . | .
O=C(COc1ccccc1)Nc1ccc(Cl)cc1Cl | 0 | . | 4 | . | 2 | . | . | . | . | .
O=C1Nc2ccc(Br)cc2/C1=C/C(=O)c1ccc2c(c1)OCO2 | . | 0 | 1 | 11* | 5 | 72* | 14 | 9.9* | 93* | 90*
NS(=O)(=O)c1ccc(CNC(=O)/C=C/c2cccc(Cl)c2)cc1 | 0 | 7 | 0 | 1 | 9 | -2 | . | . | . | .
Cc1cc(NC(=O)CCCS(=O)(=O)c2nc(-c3cccs3)cc(C(F)(F)F)n2)no1 | 0 | 22 | 13* | 9.6* | 1 | 47* | -45 | -1 | 74* | 100*
CC(=O)Nc1ccc(NC(=O)C2CCCN2C(=O)Nc2ccc(F)c([N+](=O)[O-])c2)cc1 (stereo unspecified) | 0 | 8 | 0 | -2 | 15 | -6 | . | . | . | .
Cc1ccc(Nc2cc(C)nc(NCc3ccccc3)n2)cc1 | 0 | . | 0 | 13* | -3 | 23* | 19 | 15* | 12 | 15*
CCOC(=O)c1ccc(NC(=O)c2nc(S(=O)(=O)Cc3ccccc3)ncc2Cl)cc1 | . | . | -3 | 16* | . | 49* | -40 | -27 | 92* | 92*
CCCCCn1c(=NC(=O)c2ccco2)c(C(=O)OCC)cc2c(=O)n3ccccc3nc21 | 0 | 11 | 0 | 8.0*! | . | 56*! | 7 | 9.0* | 18 | 25*
CCOC(=O)C1=C(C)NC(C)=C(C(=O)OCC)C1C(=O)OCC(=O)N(C)C1CCS(=O)(=O)C1 (stereo unspecified) | 0 | 11 | 13* | 1 | 11 | 96* | . | . | 6 | 10
Cc1ccc(S(=O)(=O)N2CCN(c3ccc([N+](=O)[O-])c(NCCN4CCOCC4)c3)CC2)cc1 | 0 | . | -1 | 4 | -1 | 11 | . | . | . | .
CC(C)c1nnc(NC(=O)c2nc(S(=O)(=O)Cc3ccccc3)ncc2Cl)s1 | . | . | -2 | -9 | . | 35* | . | . | 85* | 68*
CCCCN(C)CCNC(=O)CCNC(=O)Cn1ccc2ccccc2c1=O | 0 | -10 | 0 | 2 | 7 | 4 | . | . | . | .
O=C(O)c1ccc(S(=O)(=O)N2CCN(c3ccccn3)CC2)cc1 | . | -4 | 0 | 0 | . | -2 | . | . | . | .
Fc1cccc(/C=N/Nc2cc(N3CCOCC3)ncn2)c1 | . | 60* | 2 | 9.3* | . | 3 | 127* | 99* | . | . | H9c2 TAG conf=29
Cc1c(C(=O)N/N=C/c2c(O)ccc3ccccc23)nnn1-c1nonc1N | . | . | 8 | 1 | . | 2 | . | . | . | .
CS(=O)(=O)c1nc(-c2ccc(F)cc2)cc(C(F)(F)F)n1 | 2 | 78 | -2 | 39* | -2 | 51* | 23* | 71* | 63* | 99*
COc1cccc(/C=C/c2ccc3cccc(O)c3n2)c1 | . | . | 3 | 8.7* | . | 0 | 4 | 29* | . | .
Cc1ccc(S(=O)(=O)NC(=O)N(C)C2CCCCC2)cc1 | . | -1 | 0 | 0 | -2 | 12 | . | . | . | .
Cc1cc(C)c(C(CC(=O)c2cccs2)C(C#N)C#N)c(C)c1 (stereo unspecified) | 0 | 15 | 3 | 9.0* | 13 | 24* | 100* | 61* | 64* | 41*
SMILES | Hsp70 activator | TAG inh | HIF activator | GAA850 FXN act | Rad51 HR inh | ABHD5 PLIN5 PPI | GAA30 counter | FXN GAA850 conf | ABHD5 PLIN5 conf | HNF4 counter | others
O=C1C=CC(=O)N1c1ccccc1N1C(=O)C=CC1=O | . | 19 | . | 8.7* | . | 30* | -117 | -35 | 64* | 109*
COc1cc(NC(=O)COC(=O)Cn2cnc3c2c(=O)n(C)c(=O)n3C)cc(OC)c1 | . | 9 | . | 0 | . | 5 | . | . | . | .
Cc1ccc(N2C(=O)CS(=O)C(c3ccccc3)C2=O)cc1C (stereo unspecified) | 0 | 4 | 1 | 8.2* | -19 | 4 | 58* | 16* | . | .
COc1cccc(CN(C(=O)COc2ccc(Cl)cc2)C2CCS(=O)(=O)C2)c1 (stereo unspecified) | . | . | 0 | -1 | . | 6 | . | . | . | .
CC(=NNc1ccc2ccccc2n1)c1ccccc1O | . | -1 | . | -3 | . | -4 | . | . | . | .
C=C(C)[C@@H]1C2=CC(C(=O)OC)=C(C[C@H](C(=C)C)[C@H]3O[C@H]3C3=C[C@H]1OC3=O)O2 | . | . | . | 15* | . | 63* | -44 | 3 | 87* | 78*
CCOC(=O)CS(=O)(=O)c1nc(-c2ccccc2)cc(C(F)(F)F)n1 | 0 | 21 | 1 | 11* | -10 | 67* | -54 | -23 | 76* | 107*
